Rows were chosen to be rich in hits. Some 3% of all compounds tested hit in one or more screens of this group.
HSF-1 act: increases HSF-1 driven luciferase reporter signal; NIH3T3-HGL HSF-1 luciferase reporter, MG132, 8 h; 100% = twice DMSO control signal; activation, % at 9 µM; actives 1.7% (n = 300,000);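 active = mean replicate activation of at least 50% with a set share of replicates each reaching 50%; inconclusive = only one of those two conditions met; inactive = mean below 50% and too few replicates reaching it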;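 note: 0% = median of the neutral control wells and 100% = twice that signal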
PvdQ inh: blocks Pseudomonas aeruginosa PvdQ acylase activity; purified PvdQ acylase, fluorescence plate reader; inhibition, % at 10 µM; actives 0.063% (n = 340,000); AID 488965; in the data active = inhibition above about 30%, passing the limit was not always enough; inconclusive = no clear call, values can overlap the other calls;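 note: 0% = vehicle neutral wells and 100% = reference inhibitor wells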
T cruzi inh: T. cruzi replication inhibition; T. cruzi beta-gal in NIH3T3, luminescence, 90 h; inhibition, % (test concentration not listed); actives 1.4% (n = 300,000);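 active = mean inhibition across valid replicates above about 55%, limit read from the data; inconclusive = mean below that limit but half or more replicates reach it; inactive = mean below it, under half of replicates reach it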;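 note: signal also drops with host cell toxicity which is not excluded here; 0% = plate median of DMSO wells and 100% = zero luminescence signal; higher percent means less beta-gal luminescence so fewer parasites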
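System: Mouse NIH/3T3 fibroblasts infected with β-gal-expressing T. cruzi Tulahuen C4 | Quantity: NIH/3T3 cells, 5,000 per well | Reagent: 5000 reporter trypomastigotes per well | Dosing: Compound pinned at 50 nL/well, DMSO | Schedule: 3 h host attachment, then at least 90 h co-culture | Detection: GalScreen luminescence, 60 min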
CaV13 FRET inh: Disruptors of the CACNA1D IQ motif to Ca2+-dependent inactivation inhibitor domain association, primary screening, Förster resonance energy transfer in intact living …; inhibition, % at 12.3 µM; actives 0.098% (n = 340,000); HEK cells, CFP/YFP FRET ICDI-IQ, plate reader, 10 min; percent FRET-ratio fall versus neutral wells;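 active = mean replicate inhibition of at least 30% and at least 1% of replicates passing that level; inconclusive = only one of the two criteria is met; inactive = neither criterion is met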;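 note: 0% = median of the neutral control wells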
PfHsp90 set2: reduces growth (ATP signal) of yeast expressing P. falciparum Hsp90; actives 0.32% (n = 310,000); inhibition, % at 9.4 µM; AID 504621; S. cerevisiae expressing PfHsp90, BacTiter-Glo ATP, 48 h; yeast lacking PDR1 and PDR3 efflux regulators;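 active = every replicate shows inhibition above about 80%, whatever the replicate mean, limit read from the data; inconclusive = mean inhibition reaches the set limit but some replicate falls short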;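 note: 0% = DMSO neutral controls and 100% = 20 µM radicicol positive controls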
N-glyco inh: N-linked glycosylation inhibition. actives 0.23% (n = 360,000). AID 588692. reporter increase, % at 12.5 µM. D54 ERlucT glycosylation luciferase reporter, 24 h; percent of 100 nM tunicamycin response;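 active = mean luciferase reporter signal, scaled so untreated is 0 and the glycosylation-blocking control 100, at or above a set limit in every replicate; inconclusive = mean reaches the limit but not every replicate does; inactive = mean below the limit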;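 note: luciferase carries N-glycosylation sites so blocking glycosylation raises the light; 0% = median of neutral control wells and 100% = median of 100 nM tunicamycin wells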
* hit, by the source's call; ? = inconclusive; . = no result shown.

SMILES	HSF-1 act	PvdQ inh	T cruzi inh	CaV13 FRET inh	PfHsp90 set2	N-glyco inh
CSC1=N/C(=C\c2ccccc2F)C(=O)S1	-35.8	-14.2	-14.3	-1.8	13.8	2.7
Cc1ccccc1OCC(=O)NCCCNC(=O)c1cccnc1	56.1*	-16.3	8.4	-2.5	-4.5	2.0
CN1/C(=C/C=C(/C#N)C(N)=O)C(C)(C)c2ccccc21	4.1	14.0	-11.1	.	8.2	25.7*
Cc1cc2occ(CC(=O)NCc3cccs3)c2cc1C(C)C	62.1*	-7.2	35.9	-5.6	-25.9	-1.3
COc1cccc(CC2(CO)CCCN(Cc3ccc(-c4ccco4)cc3)C2)c1 (stereo not given)	13.8	-11.1	57.7*	-2.4	-5.2	-0.7
CCOc1ccc(C(=O)Nc2c(C(=O)N3CCC(N4CCCCC4)CC3)oc3ccccc23)cc1	-10.6	0.6	58.1*	-15.8	-12.1	-3.9
Cc1ccc(C2c3c(n[nH]c3C(C)C)C(=O)N2c2ccccc2)cc1 (stereo not given)	.	.	.	-4.1	.	.
O=C(NC1CCCC1)[C@@H]1CCCN1C(=O)[C@@H](NC(=O)N1CCOCC1)c1ccccc1	.	.	.	-12.6	.	.
Cc1ccccc1-c1ccc2c(c1)[C@@H]1C[C@H](N(C)C(=O)c3ccco3)[C@H]([C@H](C)O)CN1CC2	.	.	.	-4.1	.	.
Cc1ccc(CN2C(=O)CSCC2(C)C(=O)NC(C)C)cc1 (stereo not given)	.	.	.	-9.1	.	.
COc1cccc(-c2cnc3c(NC(C)=O)cc(-c4cccc(C(=O)NCCN(C)C)c4)cn23)c1	.	.	.	-5.5	.	-4.3
O=C(Nc1ccc(Cl)c(Cl)c1)Nc1ccccc1O	92.4*	-11.4	-12.2	0.2	12.8	-4.3
CCOC(=O)CC1(O)CSc2nc(N)cc(=O)n21 (stereo not given)	.	.	.	-13.9	.	.
NC(=O)c1c(N)[nH]c(C(=O)c2ccccc2)c1-c1ccc2ccccc2c1	.	.	.	-5.2	.	.
CCCN(CCC)C(=O)c1cc([N+](=O)[O-])cc2c1-c1ccc([N+](=O)[O-])cc1C2=C(C#N)C#N	25.7	.	79.8*	-2.7	.	.
CN(C)CCCN(C(=O)c1ccc(Br)s1)c1nc2cc3c(cc2s1)OCCO3	-26.0	-10.8	?	-6.4	.	4.2
O=C(/C=C/c1ccco1)NC(=S)Nc1nc(-c2ccc3ccccc3c2)cs1	135.9*	-3.1	-1.6	-5.5	-4.3	18.1
O=[N+]([O-])c1ccc(/C=C/c2ccncc2)cc1	33.7	-2.2	65.5*	-4.0	14.7	0.1
CC(C)C[C@H]1COc2cc(N3CCCC3)ccc2S(=O)(=O)N1	.	.	.	-6.2	.	.
CN(C)CCCNc1cn[nH]c(=O)c1Cl	-9.1	-7.4	70.3*	-7.5	-61.4	-1.5
O=C1CC(c2ccccc2)CC(O)=C1C=Nc1ccccc1O (stereo not given)	35.7	-10.9	-64.4	-5.2	-92.8	0.5
COC(=O)c1c(C)[nH]c(C(=O)/C=C/c2ccccc2)c1C	59.1*	-10.8	5.0	-7.7	-13.9	-8.3
COc1cnn(-c2cc(Oc3ccc(C)cc3)ncn2)c(=O)c1Cl	94.5*	-1.4	-7.8	-6.5	-12.9	-1.0
CC1CN(C(=O)COC(=O)c2cc(=O)[nH]c3ccccc23)CC(C)O1 (stereo not given)	.	.	.	-13.5	.	-0.1
O=C(c1ccc(Cl)cc1)N1CCN(c2ccc(F)cc2)CC1	7.9	5.3	-30.0	-5.5	102.2*	-0.5
SMILES	HSF-1 act	PvdQ inh	T cruzi inh	CaV13 FRET inh	PfHsp90 set2	N-glyco inh
OCCNC1=NCCN1	-3.4	-4.0	-23.7	.	7.2	-1.2
Cc1ccc(C(C(=O)NC2CCCCC2)N(C(=O)Cc2c[nH]c3ccccc23)c2ccccc2)o1 (stereo not given)	58.1*	-3.9	55.6*	-3.9	-4.1	-3.1
Cc1cccc2c1-c1sc(C(=O)Nc3cccnc3)cc1CO2	1.4	-5.6	-6.8	-2.6	2.2	-6.3
COc1ccc(C(=O)/C=C/C(=O)N(CC(=O)NC2CCCCC2)Cc2ccccc2OC)c(O)c1	37.9	-12.0	89.1*	4.8	-6.0	-6.2
Cc1cccc(NC(=O)/C(C#N)=C/c2cn(CC(=O)NCc3ccco3)c3ccccc23)c1C	60.9*	11.6	-4.3	-11.9	-4.7	-4.6
COC(=O)C1=C(C)N(Cc2ccccc2C(F)(F)F)C(=NCc2ccc3c(c2)OCO3)NC1c1cccc(C(F)(F)F)c1 (stereo not given)	.	.	.	-11.5	.	.
c1ccc(Nc2cccc3c(Nc4ccccc4)cccc23)cc1	24.4	-14.7	56.1*	-3.1	14.1	-5.6
COc1cc(C(=O)Sc2ccc(Cl)cc2)cc(OC)c1OC	78.7*	1.2	32.3	-0.2	-45.7	8.6
CCOC(=O)c1cc(-c2ccccc2)sc1NC(=O)CN1C(=O)NC(CC)(c2ccccc2)C1=O (stereo not given)	4.8	9.5	66.2*	-3.4	-7.1	-3.8
C[C@H](NC(=O)[C@@H]1CSC2c3ccccc3C(=O)N21)C(=O)NCCc1ccccc1 (stereo not given in full)	70.2*	-6.7	-10.8	-3.8	19.8	-0.3
CCCCOc1cc(NCc2ccccc2)c2ncn(C(C)C)c2c1	.	-14.5	.	-4.8	-3.5	-2.8
COCC1CCCCN1Cc1cn[nH]c1-c1ccc(OC)cc1OC (stereo not given)	7.9	-7.7	-1.3	-2.5	.	1.5
CN1/C(=C\C=C2/SC(=S)NC2=O)C(C)(C)c2ccccc21	-27.5	22.4	75.3*	-22.7	1.9	-0.4
CCN(CC)C(=O)c1cccc(-c2csc(C(C)(O)c3ccc(F)c(F)c3)n2)c1 (stereo not given)	.	.	.	.	.	-3.9
C[C@H](NC(=O)[C@@H]1CSC2c3ccccc3C(=O)N21)C(=O)NCCc1ccc(F)cc1 (stereo not given in full)	-1.4	-20.4	8.7	-5.8	0.5	-0.4
CCOC(=O)c1c(N)n(-c2ccc(N)cc2)c2nc3ccccc3nc12	-14.4	4.0	-2.5	-6.4	-5.3	-0.1
CCC(C)n1ncn(-c2ccc(N3CCN(c4ccc(OCC5COC(Cn6cncn6)(c6ccc(Cl)cc6Cl)O5)cc4)CC3)cc2)c1=O (stereo not given)	4.3	-17.5	54.5*	-4.3	92.2*	-9.2
C=CS(=O)(=O)c1sc(Cl)c(N2CCOCC2)c1[N+](=O)[O-]	74.2*	6.5	55.4*	-4.0	-137.6	-3.8
CCOC(=O)c1c(C)[nH]c(-c2csc(C)n2)c1C	4.0	-13.6	10.8	-1.0	-8.2	-0.2
COc1cccc(/C=C2\N=C(SC)SC2=O)c1OC	55.8*	-16.2	2.3	-5.9	21.1	1.0
NC(=N\N=Cc1ccccc1)/C(N)=N/N=Cc1ccccc1	.	.	.	-5.3	.	2.8
C=CCCN1[C@@H](Cc2ccccc2)COc2ccccc2S1(=O)=O	.	.	.	-4.0	.	.
C[C@H]1Cn2cnc(C(=O)NCc3ccc(CNC(=O)OC(C)(C)C)cc3)c2C(=O)N1	.	.	.	-3.5	.	2.0
Nc1[nH]c(C(=O)c2ccc(Br)cc2)c(-c2ccccn2)c1C(=O)NCCc1c[nH]c2ccccc12	.	.	.	-5.8	.	.
CN(C)CCCN(C(=O)COc1ccc(Cl)cc1)c1nc2c(F)cccc2s1	17.2	-13.0	80.0*	-2.1	-0.6	1.1
CCn1cc(CN(C)C(=O)/C=C/c2ccc([N+](=O)[O-])cc2)c(C)n1	-19.9	5.3	-0.8	-3.5	-4.3	0.9
COCCOc1cnn(-c2cc(Oc3ccc(C)cc3)ncn2)c(=O)c1Cl	-5.7	1.9	-14.8	-4.9	2.0	1.0
CCN(CC)C(=O)Sc1cccc2cccnc12	2.0	-4.4	-22.1	-8.7	-0.4	1.8
